In ChEMBL document CHEMBL3232791, “Synthesis and antibacterial evaluation of amino acid-antibiotic conjugates” (2014):

How the values were obtained:
Assay type in all cases: functional
Staphylococcus aureus [1] = assay: Antibacterial activity against Staphylococcus aureus RN4220 assessed as growth inhibition at 60 ug/ml after 16 hrs by spectrophotometric analysis; settings: RN4220, 16 h, read-out: GI
Summary of the method: (§1)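 Growth inhibition read as OD600 on 300 µL culture samples, with untreated control cultures taken as maximum growth. Percent inhibition = (OD600 control − OD600 treated) × 100 / OD600 control. Parent antibiotics and their conjugates were run in parallel at three concentrations per compound, in biological duplicate.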

Pseudomonas aeruginosa [2] = assay: Antibacterial activity against Pseudomonas aeruginosa PAO1 assessed as growth inhibition at 10 ug/ml after 16 hrs by spectrophotometric analysis; settings: PAO1, 16 h, read-out: GI; summary of the method: as §1
Escherichia coli [3] = assay: Antibacterial activity against Escherichia coli DH5alpha assessed as growth inhibition at 3 ug/ml after 16 hrs by spectrophotometric method; settings: DH5[alpha], read-out: GI; summary of the method: as §1
Escherichia coli [4] = assay: Antibacterial activity against Escherichia coli DH5alpha assessed as growth inhibition at 0.75 ug/ml after 16 hrs by spectrophotometric method; settings: DH5[alpha], read-out: GI; summary of the method: as §1
Escherichia coli [5] = assay: Antibacterial activity against Escherichia coli DH5alpha assessed as growth inhibition at 1.5 ug/ml after 16 hrs by spectrophotometric method; settings: DH5[alpha], read-out: GI; summary of the method: as §1
Staphylococcus aureus [6] = assay: Antibacterial activity against Staphylococcus aureus RN4220 assessed as growth inhibition at 15 ug/ml after 16 hrs by spectrophotometric analysis; settings: RN4220, 16 h, read-out: GI; summary of the method: as §1
Bacillus subtilis [7] = assay: Antibacterial activity against Bacillus subtilis 168 assessed as growth inhibition at 20 ug/ml after 16 hrs by spectrophotometric analysis; settings: subsp. subtilis str. 168, 16 h, read-out: GI; summary of the method: as §1
Bacillus subtilis [8] = assay: Antibacterial activity against Bacillus subtilis 168 assessed as growth inhibition at 5 ug/ml after 16 hrs by spectrophotometric analysis; settings: subsp. subtilis str. 168, 16 h, read-out: GI; summary of the method: as §1
Staphylococcus aureus [9] = assay: Antibacterial activity against Staphylococcus aureus RN4220 assessed as growth inhibition at 30 ug/ml after 16 hrs by spectrophotometric analysis; settings: RN4220, 16 h, read-out: GI; summary of the method: as §1
Bacillus subtilis [10] = assay: Antibacterial activity against Bacillus subtilis 168 assessed as growth inhibition at 10 ug/ml after 16 hrs by spectrophotometric analysis; settings: subsp. subtilis str. 168, 16 h, read-out: GI; summary of the method: as §1
Pseudomonas aeruginosa [11] = assay: Antibacterial activity against Pseudomonas aeruginosa PAO1 assessed as growth inhibition at 40 ug/ml after 16 hrs by spectrophotometric analysis; settings: PAO1, 16 h, read-out: GI; summary of the method: as §1
Pseudomonas aeruginosa [12] = assay: Antibacterial activity against Pseudomonas aeruginosa PAO1 assessed as growth inhibition at 20 ug/ml after 16 hrs by spectrophotometric analysis; settings: PAO1, 16 h, read-out: GI; summary of the method: as §1
Staphylococcus aureus [13] = assay: Antibacterial activity against Staphylococcus aureus RN4220 assessed as growth inhibition at 300 ug/ml after 16 hrs by spectrophotometric analysis; settings: RN4220, 16 h, read-out: GI; summary of the method: as §1
Staphylococcus aureus [14] = assay: Antibacterial activity against Staphylococcus aureus RN4220 assessed as growth inhibition at 75 ug/ml after 16 hrs by spectrophotometric analysis; settings: RN4220, 16 h, read-out: GI; summary of the method: as §1
Escherichia coli [15] = assay: Antibacterial activity against Escherichia coli DH5alpha assessed as growth inhibition at 50 ug/ml after 16 hrs by spectrophotometric method; settings: DH5[alpha], read-out: GI; summary of the method: as §1
Escherichia coli [16] = assay: Antibacterial activity against Escherichia coli DH5alpha assessed as growth inhibition at 75 ug/ml after 16 hrs by spectrophotometric method; settings: DH5[alpha], read-out: GI; summary of the method: as §1
Staphylococcus aureus [17] = assay: Antibacterial activity against Staphylococcus aureus RN4220 assessed as growth inhibition at 150 ug/ml after 16 hrs by spectrophotometric analysis; settings: RN4220, 16 h, read-out: GI; summary of the method: as §1
Escherichia coli [18] = assay: Antibacterial activity against Escherichia coli DH5alpha assessed as growth inhibition at 100 ug/ml after 16 hrs by spectrophotometric method; settings: DH5[alpha], read-out: GI; summary of the method: as §1
Staphylococcus aureus [19] = assay: Antibacterial activity against Staphylococcus aureus RN4220 assessed as growth inhibition at 50 ug/ml after 16 hrs by spectrophotometric analysis; settings: RN4220, 16 h, read-out: GI; summary of the method: as §1
Bacillus subtilis [20] = assay: Antibacterial activity against Bacillus subtilis 168 assessed as growth inhibition at 40 ug/ml after 16 hrs by spectrophotometric analysis; settings: subsp. subtilis str. 168, 16 h, read-out: GI; summary of the method: as §1
Staphylococcus aureus [21] = assay: Antibacterial activity against Staphylococcus aureus RN4220 assessed as growth inhibition at 200 ug/ml after 16 hrs by spectrophotometric analysis; settings: RN4220, 16 h, read-out: GI; summary of the method: as §1
Escherichia coli [22] = assay: Antibacterial activity against Escherichia coli DH5alpha assessed as growth inhibition at 10 ug/ml after 16 hrs by spectrophotometric method; settings: DH5[alpha], read-out: GI; summary of the method: as §1
Staphylococcus aureus [23] = assay: Antibacterial activity against Staphylococcus aureus RN4220 assessed as growth inhibition at 100 ug/ml after 16 hrs by spectrophotometric analysis; settings: RN4220, 16 h, read-out: GI; summary of the method: as §1
Escherichia coli [24] = assay: Antibacterial activity against Escherichia coli DH5alpha assessed as growth inhibition at 2.5 ug/ml after 16 hrs by spectrophotometric method; settings: DH5[alpha], read-out: GI; summary of the method: as §1
Escherichia coli [25] = assay: Antibacterial activity against Escherichia coli DH5alpha assessed as growth inhibition at 5 ug/ml after 16 hrs by spectrophotometric method; settings: DH5[alpha], read-out: GI; summary of the method: as §1
Escherichia coli [26] = assay: Antibacterial activity against Escherichia coli DH5alpha assessed as growth inhibition at 40 ug/ml after 16 hrs by spectrophotometric method; settings: DH5[alpha], read-out: GI; summary of the method: as §1
Staphylococcus aureus [27] = assay: Antibacterial activity against Staphylococcus aureus RN4220 assessed as growth inhibition at 120 ug/ml after 16 hrs by spectrophotometric analysis; settings: RN4220, 16 h, read-out: GI; summary of the method: as §1
Staphylococcus aureus [28] = assay: Antibacterial activity against Staphylococcus aureus RN4220 assessed as growth inhibition at 240 ug/ml after 16 hrs by spectrophotometric analysis; settings: RN4220, 16 h, read-out: GI; summary of the method: as §1

Row | Compound | inhibition of growth at 60 µg/mL (Staphylococcus aureus [1]) | inhibition of growth at 10 µg/mL (Pseudomonas aeruginosa [2]) | inhibition of growth at 3 µg/mL (Escherichia coli [3]) | inhibition of growth at 0.75 µg/mL (Escherichia coli [4]) | inhibition of growth at 1.5 µg/mL (Escherichia coli [5]) | inhibition of growth at 15 µg/mL (Staphylococcus aureus [6]) | inhibition of growth at 20 µg/mL (Bacillus subtilis [7]) | inhibition of growth at 5 µg/mL (Bacillus subtilis [8]) | inhibition of growth at 30 µg/mL (Staphylococcus aureus [9]) | inhibition of growth at 10 µg/mL (Bacillus subtilis [10]) | inhibition of growth at 40 µg/mL (Pseudomonas aeruginosa [11]) | inhibition of growth at 20 µg/mL (Pseudomonas aeruginosa [12]) | inhibition of growth at 300 µg/mL (Staphylococcus aureus [13]) | inhibition of growth at 75 µg/mL (Staphylococcus aureus [14]) | inhibition of growth at 50 µg/mL (Escherichia coli [15]) | inhibition of growth at 75 µg/mL (Escherichia coli [16]) | inhibition of growth at 150 µg/mL (Staphylococcus aureus [17]) | inhibition of growth at 100 µg/mL (Escherichia coli [18]) | also measured
1 | CCn1cc(C(=O)O)c(=O)c2cc(F)c(N3CCN(C(=O)C(C)NC(=O)OCc4ccccc4)CC3)cc21 (stereo not given) | 86.1% | -25.7% | 0.77% | -4.73% | 1.25% | 51.5% | 90.3% | 92.3% | 77.9% | 91.4% | 25.8% | -19.8% | – | – | – | – | – | – | –
2 | Cc1ncc([N+](=O)[O-])n1CCOC(=O)[C@H](CCCCNC(=O)OCc1ccccc1)NC(=O)OCc1ccccc1 | – | – | – | – | – | – | – | – | – | – | – | – | 68% | -2.96% | 51.9% | 62.5% | 22.3% | 70% | –
3 | CCn1cc(C(=O)O)c(=O)c2cc(F)c(N3CCNCC3)cc21 [NORFLOXACIN] | 81% | 81.1% | 80.8% | 55.3% | 72.8% | 63.9% | 92.2% | 90.7% | 73.5% | 91.9% | 89.1% | 90.5% | – | – | – | – | – | – | –
4 | CCn1cc(C(=O)O)c(=O)c2cnc(N3CCN(C(=O)[C@H](C)NC(=O)OCc4ccccc4)CC3)nc21 | – | – | – | – | – | – | 5.34% | – | – | 90.3% | – | – | – | – | – | – | – | – | inhibition of growth at 50 µg/mL (Staphylococcus aureus [19]): 38%; inhibition of growth at 40 µg/mL (Bacillus subtilis [20]): 60.1%; inhibition of growth at 200 µg/mL (Staphylococcus aureus [21]): 63%; inhibition of growth at 10 µg/mL (Escherichia coli [22]): 1.75%; inhibition of growth at 100 µg/mL (Staphylococcus aureus [23]): 55.4%; inhibition of growth at 2.5 µg/mL (Escherichia coli [24]): -12%; inhibition of growth at 5 µg/mL (Escherichia coli [25]): -12.1%
5 | CCn1cc(C(=O)O)c(=O)c2cc(F)c(N3CCN(C(=O)CNC(=O)OCc4ccccc4)CC3)cc21 | 88.5% | -16.2% | 20.8% | 5.96% | 9.75% | 83.6% | 89.5% | 91.6% | 85.7% | 90.2% | 81.5% | 10.6% | – | – | – | – | – | – | –
6 | Cc1ncc([N+](=O)[O-])n1CCO [METRONIDAZOLE] | – | – | – | – | – | – | – | – | – | – | – | – | 16.4% | -14.3% | 6.64% | 8.2% | -9.9% | 15% | –
7 | Nc1ccc(S(=O)(=O)Nc2ncccn2)cc1 [SULFADIAZINE] | -6.47% | – | – | – | – | – | – | – | – | – | – | – | – | – | 8.11% | 6.44% | – | – | inhibition of growth at 40 µg/mL (Escherichia coli [26]): 2.66%; inhibition of growth at 120 µg/mL (Staphylococcus aureus [27]): 2.17%; inhibition of growth at 240 µg/mL (Staphylococcus aureus [28]): 18.1%
8 | Cc1ncc([N+](=O)[O-])n1CCOC(=O)[C@@H](NC(=O)OCc1ccccc1)C(C)C | – | – | – | – | – | – | – | – | – | – | – | – | 13.7% | -7.76% | 3.28% | 3.26% | -7.76% | 4.47% | –
9 | CCn1cc(C(=O)O)c(=O)c2cnc(N3CCNCC3)nc21 [PIPEMIDIC ACID] | – | – | – | – | – | – | 26% | – | – | 18.2% | – | – | – | – | – | – | – | – | inhibition of growth at 50 µg/mL (Staphylococcus aureus [19]): 26.2%; inhibition of growth at 40 µg/mL (Bacillus subtilis [20]): 79.8%; inhibition of growth at 200 µg/mL (Staphylococcus aureus [21]): 61.8%; inhibition of growth at 10 µg/mL (Escherichia coli [22]): 7.89%; inhibition of growth at 100 µg/mL (Staphylococcus aureus [23]): 44.4%; inhibition of growth at 2.5 µg/mL (Escherichia coli [24]): -13%; inhibition of growth at 5 µg/mL (Escherichia coli [25]): -9.68%
10 | CCn1cc(C(=O)O)c(=O)c2cc(F)c(N3CCN(C(=O)[C@H](Cc4ccccc4)NC(=O)OCc4ccccc4)CC3)cc21 | 92.7% | -28% | 0.54% | -0.95% | 3.79% | 12% | 90.1% | 49.1% | 89.6% | 61.1% | 5.69% | -18.6% | – | – | – | – | – | – | –
